Experiment [1] deals with Mus musculus. Briefly: In vivo activation of iNKT cells in C57BL/6 mouse assessed as stimulation of IFNgamma production in serum at 5 ug, ip after 16 hrs by ELISA relative to alpha-GalCer. The class given is functional, organism-based. A digest of the protocol: (§1)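 C57BL/6 mice, 5–12 weeks old, in-house bred or purchased. Glycolipid dissolved in PBS with DMSO, given intraperitoneally at 5 μg per mouse. Mice bled 4 h (IL-4) and 16 h (IFN-γ) after injection; cytokines measured in serum. At least 2 separate experiments, 5–8 mice per group per glycolipid.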
Background: ELISA stands for enzyme-linked immunosorbent assay.

Experiment [2] concerns Mus musculus. Briefly: In vivo activation of iNKT cells in C57BL/6 mouse assessed as stimulation of IL4 production in serum at 5 ug, ip after 4 hrs by ELISA. Type of experiment: functional, organism-based. A digest of the protocol:
as §1

The structures appear in SMILES notation. Active and inactive are the calls of the source. The rule behind the calls is not given here.

For `CCCCCCCCCCCCCCCCCCCCCCCCCC(=O)N[C@@H](CO[C@H]1O[C@H](COC(=O)Nc2cccc3ccccc23)[C@H](O)[C@H](O)[C@H]1O)[C@H](O)[C@H](O)CCCCCCCCCCCCCC`, the result in the experiment on Mus musculus [1] and in the experiment on Mus musculus [2] was Active.

In the case of `CCCCCCCCCCCCCCCCCCCCCCCCCC(=O)N[C@@H](CO[C@H]1O[C@H](C(=O)NCc2ccc(Cl)c(Cl)c2)[C@H](O)[C@H](O)[C@H]1O)[C@H](O)[C@H](O)CCCCCCCCCCCCCC`, the outcome in the experiment with Mus musculus [1] and in the experiment on Mus musculus [2] was inactive.

Regarding `CCCCCCCCCCCCCCCCCCCCCCCCCC(=O)N[C@@H](CO[C@H]1O[C@H](C(=O)NCc2ccccc2)[C@H](O)[C@H](O)[C@H]1O)[C@H](O)[C@H](O)CCCCCCCCCCCCCC`, the result in the experiment with Mus musculus [1] and with Mus musculus [2] was inactive.

Take `CCCCCCCCCCCCCCCCCCCCCCCCCC(=O)N[C@@H](CO[C@H]1O[C@H](C(=O)Nc2ccccc2)[C@H](O)[C@H](O)[C@H]1O)[C@H](O)[C@H](O)CCCCCCCCCCCCCC`: in the experiment with Mus musculus [1], the outcome was Active. Besides, in the experiment on Mus musculus [2], the result was inactive.

For `CCCCCCCCCCCCCCCCCCCCCCCCCC(=O)N[C@@H](CO[C@H]1O[C@H](C(=O)NCCc2ccccc2)[C@H](O)[C@H](O)[C@H]1O)[C@H](O)[C@H](O)CCCCCCCCCCCCCC`, the result in the experiment on Mus musculus [1] and in the experiment on Mus musculus [2] was inactive.

For `CCCCCCCCCCCCCCCCCCCCCCCCCC(=O)N[C@@H](CO[C@H]1O[C@H](C(=O)NCc2cccc3ccccc23)[C@H](O)[C@H](O)[C@H]1O)[C@H](O)[C@H](O)CCCCCCCCCCCCCC`, the result in the experiment on Mus musculus [1] and with Mus musculus [2] was inactive.

With `CCCCCCCCCCCCCCCCCCCCCCCCCC(=O)N[C@@H](CO[C@H]1O[C@H](C(=O)Nc2ccc(Cl)c(Cl)c2)[C@H](O)[C@H](O)[C@H]1O)[C@H](O)[C@H](O)CCCCCCCCCCCCCC`, the outcome with Mus musculus [1] and with Mus musculus [2] was inactive.

For `CCCCCCCCCCCCCCCCCCCCCCCCCC(=O)N[C@@H](CO[C@H]1O[C@H](COC(=O)Nc2ccc(Cl)cc2)[C@H](O)[C@H](O)[C@H]1O)[C@H](O)[C@H](O)CCCCCCCCCCCCCC`, the outcome in the experiment with Mus musculus [1] and in the experiment on Mus musculus [2] was Active.

Turning to `CCCCCCCCCCCCCCCCCCCCCCCCCC(=O)N[C@@H](CO[C@H]1O[C@H](COC(=O)Nc2ccncc2)[C@H](O)[C@H](O)[C@H]1O)[C@H](O)[C@H](O)CCCCCCCCCCCCCC`, the result in the experiment on Mus musculus [1] and in the experiment on Mus musculus [2] was Active.

Turning to `CCCCCCCCCCCCCCCCCCCCCCCCCC(=O)N[C@@H](CO[C@H]1O[C@H](C(=O)NCc2ccsc2)[C@H](O)[C@H](O)[C@H]1O)[C@H](O)[C@H](O)CCCCCCCCCCCCCC`, the outcome in the experiment on Mus musculus [1] was Active. The outcome with Mus musculus [2] was inactive.

(Values after ChEMBL document CHEMBL3588843, “Synthesis of C-5″ and C-6″-modified α-GalCer analogues as iNKT-cell agonists” (Bioorg Med Chem, 2015).)
